The record followed here is ChEMBL document CHEMBL1821727, “Design, synthesis, and pharmacological evaluation of novel hybrid compounds to treat sickle cell disease symptoms” (J Med Chem, 2011).

By inhibition in vivo is commonly meant the share of the control response that was lost under treatment.

Active and inactive are the calls of the source. No cut-off for these calls is given here.

Data set [1] concerns Mus musculus. The data set can be described thus: Antiinflammatory activity in Swiss albino mouse peritonitis model assessed as reduction in thioglycollate-induced of leukocyte migration at 300 umol/kg, po administered 1 hr before thioglycollate challenge measured after 4 hrs. It counts as functional, organism-based. The procedure, abridged:
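Mice dosed at 300 μmol/kg po in arabic gum, then 1 h later given 1 mL 3% thioglycollate ip. Killed at 4 h, peritoneum washed with 1.5 mL cold PBS; exudate cells recovered and total cells counted in Neubauer chamber; exudate >98% neutrophils. Mean ± SEM, at least six animals, ANOVA/Dunnett vs vehicle.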

In data set [2] the test system is Salmonella typhimurium. The data set can be described thus: Mutagenic activity in Salmonella Typhimurium TA100 preincubated for 20 to 30 mins. It counts as toxicity, organism-based. As to conditions: salmonella enterica subsp. enterica serovar typhimurium.
Data set [3] concerns Salmonella typhimurium. The data set can be described thus: Mutagenic activity in Salmonella Typhimurium TA102 preincubated for 20 to 30 mins. The class given is toxicity, organism-based. The note with it: salmonella enterica subsp. enterica serovar typhimurium.
In data set [4] the test system is Mus musculus. The data set can be described thus: Antiinflammatory activity in Swiss albino mouse assessed as inhibition of capsaicin-induced ear edema at 300 umol/kg, po administered 1 hr before capsaicin challenge measured after 30 mins relative to control. The class given is functional. The procedure, abridged:
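Female Swiss mice, 8 weeks old, groups of six; oral dosing at 300 μmol/kg as suspension in arabic gum, vehicle controls 10 mL/kg po; left ear given acetone. Killed 30 min after capsaicin; 7 mm ear punches weighed, edema = treated right minus untreated left ear weight; % inhibition vs vehicle control; mean ± SEM, n = 8, ANOVA/Dunnett.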

In a further data set the test system is Blood. The data set can be described thus: Genotoxicity in mouse peripheral blood by micronucleus test. The class given is toxicity, tissue-based.
Data set [5] in a line: Antiinflammatory activity in knockout-transgenic sickle cell mouse monocytes assessed as inhibition of LPS-induced TNFalpha production at 100 uM administered 30 mins before LPS challenge […]. The class given is functional, Monocyte.
Data set [6] is described as follows: Antiinflammatory activity in knockout-transgenic sickle cell mouse monocytes assessed as inhibition of LPS-induced TNFalpha production at 300 uM administered 30 mins before LPS challenge […]. It counts as functional, Monocyte.
The subject of data set [7] is Mus musculus. The data set can be described thus: Antinociceptive activity in Swiss albino mouse assessed as reduction in acetic acid-induced abdominal constrictions at 100 umol/kg, po administered 1 hr before acetic acid challenge measured for 20 mins relative to control. The class given is functional, Abdomen. Further details: scale not given: the % may be the effect or the level left. Summed up:
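Constrictions counted for 20 min starting 10 min after injection; % inhibition vs vehicle group; mean ± SEM, 10 animals per group, Student's t test.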

A short description of data set [8]: Antiinflammatory activity in knockout-transgenic sickle cell mouse monocytes assessed as TNFalpha level at 300 uM administered 30 mins before LPS challenge measured after […] by ELISA. The class given is functional, Monocyte. Summed up: (§1)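 Blood drawn by intracardiac puncture from anesthetized adult knockout-transgenic sickle cell mice; mononuclear cells isolated on Ficoll, adhered 2 h in DMEM + 10% calf serum (5% CO2, 37 °C), monocyte purity >90% by May-Giemsa. Compounds (100 or 300 μM; dexamethasone 1 μM) added 30 min before LPS 1 μg/mL; supernatant TNFα by ELISA after 20 h. Mean ± SEM, N ≥ 4 experiments.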

Data set [9] is described as follows: Antiinflammatory activity in knockout-transgenic sickle cell mouse monocytes assessed as TNFalpha level at 100 uM administered 30 mins before LPS challenge measured after […] by ELISA. The class given is functional, Monocyte. The procedure, abridged: as §1
A short description of data set [10]: Antiinflammatory activity in knockout-transgenic sickle cell mouse monocytes assessed as inhibition of LPS-induced TNFalpha production at 1 uM administered 30 mins before LPS challenge […]. It counts as functional, Monocyte.

In the case of `O=C1CCC(N2C(=O)c3ccccc3C2=O)C(=O)N1CO[N+](=O)[O-]` (stereo unspecified), in the data set on Mus musculus [1], the result was Active. Besides, the Activity result in the data set with Salmonella typhimurium [2], in the data set with Salmonella typhimurium [3] and in the data set on Blood was “Non-toxic” in each case. For the same compound, in the data set with Mus musculus [4], the inhibition in vivo at 300 µmol/kg came out at 43%.
`O=C1c2ccccc2C(=O)N1c1cccc(CO[N+](=O)[O-])c1`: the result in the data set on Mus musculus [1] was Active. For the same compound, the Activity entry in the data set on Salmonella typhimurium [2], in the data set on Salmonella typhimurium [3] and with Blood was “Non-toxic” in each case. The “inhibition (INH)” value was 45% in data set [5] and 91% in [6]. Further, the inhibition in vivo at 300 µmol/kg with Mus musculus [4] was determined as 65%.
For the compound `O=C1c2ccccc2C(=O)N1c1ccc(CO[N+](=O)[O-])cc1`, the Activity in the data set on Mus musculus [7] is on record as 66%; with Salmonella typhimurium [2] it was “Non-toxic”; with Salmonella typhimurium [3] it was “Non-toxic”; in the data set with Blood it was “Non-toxic”. Also, in the data set with Mus musculus [1], the outcome was Active. Further, the “inhibition (INH)” value in data set [5] came out at 67%; in data set [6], 84%. For the same compound, in the data set with Mus musculus [4], the inhibition in vivo at 300 µmol/kg came out at 43%.
On to `NC(=O)NO` [HYDROXYUREA], for which the Activity in data set [8] is 579.8 pg/mL; in data set [9], 463.3 pg/mL.
With `O=C1c2ccccc2C(=O)N1c1ccc(CCO[N+](=O)[O-])cc1`, the outcome in the data set on Mus musculus [1] was Active. Also, the Activity result in the data set with Salmonella typhimurium [2], with Salmonella typhimurium [3] and in the data set with Blood was “Non-toxic” throughout. The inhibition in vivo at 300 µmol/kg in the data set with Mus musculus [4] came to 43%.
As to `Cc1c(N(C)CS(=O)(=O)O)c(=O)n(-c2ccccc2)n1C`, in the data set on Mus musculus [7] (Abdomen), the result was inactive.
As to `O=C1c2ccccc2C(=O)N1CO[N+](=O)[O-]`, the outcome in the data set on Mus musculus [1] was Active. Besides, the Activity result in the data set on Salmonella typhimurium [2], in the data set on Salmonella typhimurium [3] and with Blood was “Non-toxic” in each case. Also, the inhibition in vivo at 300 µmol/kg in the data set with Mus musculus [4] was found to be 43%.
With `C[C@@H]1C[C@H]2[C@@H]3CCC4=CC(=O)C=C[C@]4(C)[C@@]3(F)[C@@H](O)C[C@]2(C)[C@@]1(O)C(=O)CO` [DEXAMETHASONE], in data set [10], the “inhibition (INH)” value is on record as 83%.
Turning to `O=C1c2ccccc2C(=O)N1CCO[N+](=O)[O-]`, the Activity with Mus musculus [7] is 25%; with Salmonella typhimurium [2], “Non-toxic”; in the data set on Salmonella typhimurium [3], “Non-toxic”; in the data set on Blood, “Non-toxic”. The result in the data set on Mus musculus [1] was Active. In addition, in the data set on Mus musculus [4], the inhibition in vivo at 300 µmol/kg is 43%.
Turning to `COc1ccc2c(c1)c(CC(=O)O)c(C)n2C(=O)c1ccc(Cl)cc1`, the inhibition result in the data set on Mus musculus [4] was “Active”.
